Sampled rows, rich in hits. Any-hit rate of the full collection: about 0.72%.
hIAP inh: human IAP inhibition; purified IAP, CDP-Star luminescence, 30 min; inhibition, % at 10 µM; actives 0.12% (n = 330,000); AID 2544;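 active = inhibition reaching a set limit with compound at 10 µM in the primary screen, cut at about 35% in these data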;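 also: plate controls were DMSO wells with enzyme for no effect and no-enzyme buffer wells for full effect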
Target sequence (P09923 whole entry, looked up): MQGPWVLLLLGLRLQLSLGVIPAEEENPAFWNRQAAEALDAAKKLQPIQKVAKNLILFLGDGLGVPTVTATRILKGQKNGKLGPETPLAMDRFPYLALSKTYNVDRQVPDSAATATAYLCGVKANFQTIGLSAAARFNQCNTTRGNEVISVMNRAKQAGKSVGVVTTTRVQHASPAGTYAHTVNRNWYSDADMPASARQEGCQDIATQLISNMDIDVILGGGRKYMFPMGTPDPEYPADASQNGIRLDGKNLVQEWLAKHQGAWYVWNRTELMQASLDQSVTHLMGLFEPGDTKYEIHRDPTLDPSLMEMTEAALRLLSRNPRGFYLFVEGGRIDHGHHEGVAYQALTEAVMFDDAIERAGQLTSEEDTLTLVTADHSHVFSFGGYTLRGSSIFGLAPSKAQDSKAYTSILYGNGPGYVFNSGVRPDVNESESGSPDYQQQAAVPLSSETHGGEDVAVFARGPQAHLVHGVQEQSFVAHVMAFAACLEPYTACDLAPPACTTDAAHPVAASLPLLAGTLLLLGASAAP
mIAP inh: mouse IAP inhibition; purified mouse IAP, CDP-Star luminescence, 30 min; inhibition, % at 10 µM; actives 0.2% (n = 330,000); AID 2806;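 active = inhibition of at least 40% at 10 µM in the primary screen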;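 also: plate controls were DMSO with enzyme for no effect and no enzyme wells for full effect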
hIAP act: increases human intestinal alkaline phosphatase activity | purified human IAP, CDP-Star luminescence, 30 min; active compounds read high; 1 = vehicle-only enzyme, 0 = enzyme-free background | actives 0.16% (n = 330,000) | activation factor at 10 µM;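 active = activation factor of the enzyme at least 2-fold when tested at 20 µM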
bIAP inh: intestinal alkaline phosphatase (bovine) inhibition | purified bovine IAP, CDP-star luminescence, 30 min | inhibition, % at 20 µM | 190,000 tested, under 10 active;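 active = over 50% inhibition of intestinal alkaline phosphatase at 20 µM in the single-dose screen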
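Assay system: bovine IAP enzyme; medium: DEA buffer 100 mM, pH 9.8, with MgCl2 1.0 mM, ZnCl2 0.02 mM; doses: 20 µM single dose; incubation: enzyme reaction for 30 min at room temperature; detection: CDP-star luminescence signal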
mIAP act: increases mouse intestinal alkaline phosphatase activity; actives 0.24% (n = 330,000); muIAP, CDP-Star luminescence, 30 min; active compounds read high; 1 = vehicle-only enzyme signal, 0 = enzyme-free wells; AID 2805; activation factor at 10 µM;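 active = activation factor of at least 2 at 20 µM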
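Assay system: mouse IAP enzyme; Reagent: CDP-Star chemiluminescent phosphatase substrate; Compound: DMSO-dissolved test compounds; Incubation: 30 min, room temperature; Technique: luminescence from enzymatic CDP-Star hydrolysis; Controls: DMSO-only wells and no-enzyme negative control.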
bIAP act: intestinal alkaline phosphatase (bovine) activation; purified bovine IAP, CDP-star luminescence, 30 min; active compounds read high; fold of DMSO-control signal, blank-subtracted; activation factor at 20 µM; actives 0.17% (n = 200,000);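 active = activation factor of 2 or more at 20 µM, a signal rise over negative controls twice the positive control's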
hIAP act confirm: human IAP activation confirmation | shares compounds with hIAP act | purified IAP, CDP-Star luminescence, 30 min; active compounds read low | activation (%Activity, negative = activation), % at 8.3 µM | actives 10% (n = 880) | AID 434926;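 active = at least twofold enzyme activation in any of six single-dose repeats, which the averaged readout prints as negative percent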
Active calls of the source: *; x = not tested or not shown.

SMILES | hIAP inh | mIAP inh | hIAP act | bIAP inh | mIAP act | bIAP act | hIAP act confirm
Cc1ccc(C(=O)Nc2ncn[nH]2)cc1 | -112 | 3 | 2.1* | x | 0.97 | x | -8
CCOc1cc(/C=C2/SC(=S)N(Cc3ccccc3)C2=O)ccc1O | -10 | 28 | 1.1 | x | 0.72 | x | x
CC(=O)c1n[nH]nc1Nc1nc(C)cc(C)n1 | -123 | -8 | 2.2* | 35 | 1.1 | 0.7 | 0
O=C1/C(=C\c2ccc(O)c(O)c2)SC(=S)N1Cc1ccccc1 | 55* | 33 | 0.45 | x | 0.67 | x | -89
CCOc1ccc2[nH]cc(C(=O)N3CCN(C4CCCCC4)CC3)c(=O)c2c1 | -7 | 0 | 1.1 | x | 1 | x | x
Cc1cc2oc(=O)cc(Cn3ccnc3)c2cc1Cl | 9 | 10 | 0.91 | x | 0.9 | x | x
CCOC(=O)C1CCN(C(=O)CCCn2nc(CC)n3c(cc4occc43)c2=O)CC1 | -6 | -2 | 1.1 | x | 1 | x | x
CCOc1ccc(/C=N/NC(=O)c2[nH]ncc2Br)c(O)c1 | -108 | 21 | 2.1* | -39 | 0.79 | 1.4 | -294*
Cc1ccc(/C=N/NC(=O)c2cc(-c3ccc(C)o3)[nH]n2)cc1 | -107 | 13 | 2.1* | x | 0.87 | x | 6
C=CCN1C2CCCC1CC(NC(=O)Nc1cc(C)cc(C)c1)C2 (centres undefined) | -38 | -69 | 1.4 | -96 | 1.7 | 2* | x
CCCCCCc1nc(C(N)=O)c2[nH]c(=O)n(-c3ccccc3F)c2n1 | -110 | -9 | 2.1* | x | 1.1 | x | -15
CCCn1c(=O)c(C(=O)NNC(=O)c2ccc(Cl)cc2Cl)c(O)c2ccccc21 | -195 | 3 | 2.9* | x | 0.97 | x | -68
Cc1ccc(O)c(/C=N/NC(=O)c2[nH]ncc2Br)c1 | -123 | 21 | 2.2* | 5 | 0.79 | 1 | 23
NC(=O)c1nc(-c2ccco2)nc2c1[nH]c(=O)n2-c1ccc(Cl)c(Cl)c1 | -105 | 29 | 2.1* | x | 0.71 | x | -68
COc1ccc(NC(=O)CSc2nnc(-c3ccco3)c(-c3ccco3)n2)cc1OC | 1 | 18 | 0.99 | x | 0.82 | x | x
O=C(Nc1cc(Cl)ccc1F)C1=COCCO1 | -2 | -2 | 1 | x | 1 | x | x
Cc1c(/C=N/NC(=O)c2cc(Br)ccc2O)c(=O)n(C)c(=O)n1C | -114 | 2 | 2.1* | x | 0.98 | x | -35
COc1cc(/C=C2\N=C3CCCCCN3C2=O)ccc1O | -7 | 24 | 1.1 | x | 0.76 | 0.3 | x
CC(NC(=O)CSc1ncccc1C(=O)O)C1CC2CCC1C2 (centres undefined) | 1 | -4 | 0.99 | x | 1 | x | x
N#C/C(=C\c1ccccc1Cl)C(=O)NC(=O)Oc1ccccc1 | 11 | 0 | 0.89 | 9 | 1 | 0.9 | x
CCOCCCNc1nc2c(C)cccn2c(=O)c1/C=C1\SC(=S)N(C(C)CC)C1=O (centres undefined) | 36* | 30 | 0.64 | x | 0.7 | x | 0
Cc1ccc(N(CC(=O)N2CCCCCC2)S(=O)(=O)c2ccccc2)cc1 | 1 | 4 | 0.99 | x | 0.96 | x | x
CC(C(=O)Nc1ncn[nH]1)N1C(=O)c2ccccc2C1=O (centres undefined) | -26 | -3 | 1.3 | -12 | 1 | 1.1 | x
CCOC(=O)c1ccc(NC(=O)c2nc[nH]c2C(=O)NCCCCNC(=O)c2[nH]cnc2C(=O)Nc2ccc(C(=O)OCC)cc2)cc1 | -67 | -10 | 1.7 | x | 1.1 | x | x
COC(=O)c1cc(OC)c(OC)cc1NC(=O)CSc1nnc(-c2cccnc2)n1C | -115 | -9 | 2.1* | 1 | 1.1 | 1 | -12
SMILES | hIAP inh | mIAP inh | hIAP act | bIAP inh | mIAP act | bIAP act | hIAP act confirm
O=C(N/N=C/c1c(O)ccc2ccccc12)c1[nH]ncc1Br | -120 | 23 | 2.2* | 11 | 0.77 | 0.9 | 43
CC(=O)N1c2ccc(S(=O)(=O)N3CCC(C(=O)Nc4cccc(C(F)(F)F)c4)CC3)cc2CC1C (centres undefined) | 22 | -137 | 0.78 | x | 2.4* | x | x
CC(Sc1ccc(Cl)cc1)C(=O)NNC(=O)c1ccccc1O (centres undefined) | -148 | 18 | 2.5* | x | 0.82 | x | -20
c1cc(-c2sc(-c3ccncc3)c(-c3ccncc3)c2-c2ccncc2)ccn1 | 0 | 1 | 1 | x | 0.99 | x | x
CCOc1cc(/C=C2\SC(=S)N(N3CCOCC3)C2=O)ccc1O | 39* | 38 | 0.61 | x | 0.62 | x | -33
CC1=NN(c2nc3ccccc3[nH]2)C(=O)/C1=C/N(C)C | -128 | -6 | 2.3* | -15 | 1.1 | 1.1 | -57*
O=C(CN1CCCCCCC1)Nc1cc(Cl)cc(Cl)c1 | -2 | -8 | 1 | 13 | 1.1 | 0.9 | x
COc1ccc(C(=O)O)c(O)c1 | 0 | 3 | 1 | x | 0.97 | x | x
Nc1nc(-c2ccccc2)c(N=Nc2cccc3ccccc23)s1 | 35* | 30 | 0.65 | 0 | 0.69 | 1 | 15
COc1cc(/C=C(\CCC(=O)O)c2nc3ccccc3s2)ccc1OCC(=O)Nc1c(Cl)cccc1Cl | 11 | 2 | 0.89 | x | 0.98 | x | x
Cc1ccc(CN2CCC(CNC(=O)Nc3ccccc3F)CC2)cc1 | -8 | -32 | 1.1 | x | 1.3 | x | x
Cc1ccc(NC(=O)CC2(CC(=O)O)CCCC2)c(C)c1 | -6 | 8 | 1.1 | x | 0.93 | x | x
Cc1ccc(S(=O)(=O)Nc2c(Cl)c(Cl)c(O)c3ccccc23)cc1 | 4 | 0 | 0.96 | x | 1 | x | x
CN(C)NC(=S)Nc1cccc(C(F)(F)F)c1 | 11 | 6 | 0.89 | x | 0.94 | x | x
Cc1cccc(C(=O)OCC(=O)N2CCCC2=O)c1[N+](=O)[O-] | 11 | 10 | 0.89 | x | 0.9 | x | x
CC(=O)c1ccc(OCc2ccc(C(=O)c3ccccc3)cc2)cc1 | -3 | 0 | 1 | -10 | 1 | 1.1 | x
O=C(CN1CCN(S(=O)(=O)c2ccc3ccccc3c2)CC1)Nc1ccc2c(c1)CCC2 | -104 | 17 | 2* | 12 | 0.83 | 0.9 | -3
CC(C)CNC(=S)NC1CC2CCCC(C1)N2Cc1ccco1 (centres undefined) | -16 | -26 | 1.2 | 5 | 1.3 | 1 | x
O=S(=O)(Nc1ccc(-n2cnnn2)cc1)c1cccs1 | -23 | -7 | 1.2 | x | 1.1 | x | x
CC1CCCC(NC(=O)c2cccs2)C1C (centres undefined) | -18 | -17 | 1.2 | x | 1.2 | x | x
COc1ccccc1[C@H]1C(c2cccc(C)c2)=NN(c2ccccc2)[C@@H]1CO | x | -75 | x | x | 1.6 | x | x
Oc1ccc(/C=N/Nc2ncnc3nc[nH]c23)cc1 | -45 | 23 | 1.4 | x | 0.77 | x | x
CCN(CC)CCN=C1CCCc2ccccc2N1 | 52* | 5 | 0.47 | 10 | 0.95 | 0.9 | -22

Bioassay records as filed in PubChem BioAssay.
